Results reported in ChEMBL document CHEMBL3853327 (J Med Chem, 2016).

Target: not listed separately
Experiment: Inhibition of recombinant wild type HIV1 reverse transcriptase using DIG-dUTP/biotin-dUTP/dTTP assessed as suppression of biotin-dUTP incorporation after 1 hr by ELISA
Design: species or system Human immunodeficiency virus 1
Details: not given
In short: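 Recombinant WT HIV-1 RT in a Roche colorimetric kit: template plus DIG-dUTP, biotin-dUTP and dTTP, ±inhibitor, 1 h at 37 °C. Product captured on streptavidin plate 1 h at 37 °C, anti-DIG-POD 1 h at 37 °C, ABTS developed at 25 °C, read at OD405. IC50 is the concentration inhibiting biotin-dUTP incorporation by 50%.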

Compound | IC50 [nM]
Cc1cc(C)c(Oc2nc(NC3CCN(Cc4ccc(F)cc4F)CC3)nc3ccsc23)c(C)c1 | 1600

System: Human immunodeficiency virus 1
Experiment: Fold resistance, ratio of IC50 for recombinant HIV1 reverse transcriptase K103N/Y181C double mutant to IC50 for wild type HIV1 reverse transcriptase
Details: not given
In short: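 Ratio of mutant to WT IC50. Recombinant WT and K103N/Y181C RT were assayed with a kit: template plus DIG-dUTP, biotin-dUTP and dTTP, with or without inhibitor, 1 h at 37 °C. Product was captured on streptavidin, detected with anti-DIG-POD and ABTS, and read at 405 nm. IC50 is the concentration inhibiting biotin-dUTP incorporation by 50%.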

Compound | Ratio IC50
Cc1cc(C)c(Oc2nc(NC3CCN(Cc4ccc(F)cc4F)CC3)nc3ccsc23)c(C)c1 | 30

System: Human immunodeficiency virus 1
Experiment: Antiviral activity against HIV1 3B harboring reverse transcriptase F227L/V106A double mutant infected in human MT4 cells assessed as protection against virus induced cytotoxicity after 5 days by MTT assay
Assay type: functional, cell-based
Details: Human immunodeficiency virus 1, 3B, MT4, 120 h
In short: (§1)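 MTT cytopathicity assay in MT-4 cells (6 × 10^5 cells/mL). Compounds serially diluted 5-fold in triplicate wells, run in parallel on infected and mock-infected cells. Virus added at 100−300 CCID50 per well. Viability read spectrophotometrically at 540 and 690 nm after 5 days, using the median OD of three wells. EC50 is the concentration giving 50% protection from viral cytopathogenicity.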

Compound | EC50 [nM]
Cc1cc(C)c(Oc2nc(NC3CCN(Cc4ccc(F)cc4F)CC3)nc3ccsc23)c(C)c1 | 6610

System: not listed separately
Experiment: Selectivity index, ratio of CC50 for human mock-infected MT4 cells to EC50 for HIV1 3B harboring reverse transcriptase F227L/V106A double mutant infected in human MT4 cells
Assay type: toxicity, cell-based
Details: MT4 cells (mock-infected for CC50, HIV-1 infected for EC50)
In short: (§2)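 Selectivity index is CC50/EC50. CC50 is the concentration that reduces OD540 of mock-infected MT-4 cells by 50% in the 5-day MTT assay. EC50 is the 50% protection from virus-induced cytopathicity, measured in parallel on infected wells.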

Compound | selectivity ratio
Cc1cc(C)c(Oc2nc(NC3CCN(Cc4ccc(F)cc4F)CC3)nc3ccsc23)c(C)c1 | 2

System: not listed separately
Experiment: Selectivity index, ratio of CC50 for human mock-infected MT4 cells to EC50 for HIV1 3B harboring reverse transcriptase K103N mutant infected in human MT4 cells
Assay type: toxicity, cell-based
Details: MT4 cells (mock-infected for CC50, HIV-1 infected for EC50)
In short: as §2

Compound | selectivity ratio
Cc1cc(C)c(Oc2nc(NC3CCN(Cc4ccc(F)cc4F)CC3)nc3ccsc23)c(C)c1 | 86

System: Human immunodeficiency virus 1
Experiment: Antiviral activity against HIV1 3B harboring reverse transcriptase Y188L mutant infected in human MT4 cells assessed as protection against virus induced cytotoxicity after 5 days by MTT assay
Assay type: functional, cell-based
Details: Human immunodeficiency virus 1, 3B, MT4, 120 h
In short: as §1

Compound | EC50 [nM]
Cc1cc(C)c(Oc2nc(NC3CCN(Cc4ccc(F)cc4F)CC3)nc3ccsc23)c(C)c1 | 787

System: Human immunodeficiency virus 1
Experiment: Antiviral activity against HIV1 3B harboring reverse transcriptase Y181C mutant infected in human MT4 cells assessed as protection against virus induced cytotoxicity after 5 days by MTT assay
Assay type: functional, cell-based
Details: Human immunodeficiency virus 1, 3B, MT4, 120 h
In short: as §1, with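 “wells.” for “wells. EC50 is the concentration giving 50% protection from viral cytopathogenicity.”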

Compound | EC50 [nM]
Cc1cc(C)c(Oc2nc(NC3CCN(Cc4ccc(F)cc4F)CC3)nc3ccsc23)c(C)c1 | 660

System: not listed separately
Experiment: Antiviral activity against HIV2 ROD harboring reverse transcriptase infected in human MT4 cells assessed as protection against virus induced cytotoxicity after 5 days by MTT assay
Assay type: functional, cell-based, Human immunodeficiency virus type 2 (ISOLATE ROD)
Details: Human immunodeficiency virus 2, MT4, 120 h
In short: as §1

Compound | EC50 [nM]
Cc1cc(C)c(Oc2nc(NC3CCN(Cc4ccc(F)cc4F)CC3)nc3ccsc23)c(C)c1 | > 14000

System: not listed separately
Experiment: Cytotoxicity against human mock-infected MT4 cells assessed as reduction in cell viability after 5 days by MTT assay
Assay type: toxicity, cell-based
Details: not given
In short: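 Mock-infected MT-4 cells (6 × 10^5 cells/mL at seeding) with serial 5-fold compound dilutions in triplicate wells. Viability read by MTT after 5 days, absorbance at 540 and 690 nm, median OD of three wells. CC50 is the concentration reducing OD540 of mock-infected cells by 50%.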

Compound | CC50 at 120 h [nM]
Cc1cc(C)c(Oc2nc(NC3CCN(Cc4ccc(F)cc4F)CC3)nc3ccsc23)c(C)c1 | 14000

Target: Human immunodeficiency virus type 1 reverse transcriptase (Human immunodeficiency virus 1, UniProt Q72547, K103N/Y181C)
Experiment: Inhibition of recombinant HIV1 reverse transcriptase K103N/Y181C double mutant using DIG-dUTP/biotin-dUTP/dTTP assessed as suppression of biotin-dUTP incorporation after 1 hr by ELISA
Details: not given

Compound | IC50 [nM]
Cc1cc(C)c(Oc2nc(NC3CCN(Cc4ccc(F)cc4F)CC3)nc3ccsc23)c(C)c1 | 46400

System: Human immunodeficiency virus 1
Experiment: Antiviral activity against HIV1 3B harboring reverse transcriptase L100I mutant infected in human MT4 cells assessed as protection against virus induced cytotoxicity after 5 days by MTT assay
Assay type: functional, cell-based
Details: Human immunodeficiency virus 1, 3B, MT4, 120 h
In short: as §1

Compound | EC50 [nM]
Cc1cc(C)c(Oc2nc(NC3CCN(Cc4ccc(F)cc4F)CC3)nc3ccsc23)c(C)c1 | 1240

System: not listed separately
Experiment: Selectivity index, ratio of CC50 for human mock-infected MT4 cells to EC50 for HIV1 RES056 harboring reverse transcriptase K103N/Y181C double mutant infected in human MT4 cells
Assay type: toxicity, cell-based
Details: MT4 cells (mock-infected for CC50, HIV-1 infected for EC50)
In short: as §2

Compound | selectivity ratio
Cc1cc(C)c(Oc2nc(NC3CCN(Cc4ccc(F)cc4F)CC3)nc3ccsc23)c(C)c1 | < 1

System: not listed separately
Experiment: Selectivity index, ratio of CC50 for human mock-infected MT4 cells to EC50 for HIV1 3B harboring reverse transcriptase Y181C mutant infected in human MT4 cells
Assay type: toxicity, cell-based
Details: MT4 cells (mock-infected for CC50, HIV-1 infected for EC50)
In short: as §2

Compound | selectivity ratio
Cc1cc(C)c(Oc2nc(NC3CCN(Cc4ccc(F)cc4F)CC3)nc3ccsc23)c(C)c1 | 21

System: Human immunodeficiency virus 1
Experiment: Antiviral activity against wild type HIV1 3B harboring reverse transcriptase infected in human MT4 cells assessed as protection against virus induced cytotoxicity after 5 days by MTT assay
Assay type: functional, cell-based
Details: Human immunodeficiency virus 1, 3B, MT4, 120 h
In short: as §1, with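 “wells.” for “wells. EC50 is the concentration giving 50% protection from viral cytopathogenicity.”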

Compound | EC50 [nM]
Cc1cc(C)c(Oc2nc(NC3CCN(Cc4ccc(F)cc4F)CC3)nc3ccsc23)c(C)c1 | 36.8

System: not listed separately
Experiment: Selectivity index, ratio of CC50 for human mock-infected MT4 cells to EC50 for HIV1 3B harboring reverse transcriptase L100I mutant infected in human MT4 cells
Assay type: toxicity, cell-based
Details: MT4 cells (mock-infected for CC50, HIV-1 infected for EC50)
In short: as §2

Compound | selectivity ratio
Cc1cc(C)c(Oc2nc(NC3CCN(Cc4ccc(F)cc4F)CC3)nc3ccsc23)c(C)c1 | 11

System: not listed separately
Experiment: Selectivity index, ratio of CC50 for human mock-infected MT4 cells to EC50 for HIV1 3B harboring reverse transcriptase E138K mutant infected in human MT4 cells
Assay type: toxicity, cell-based
Details: MT4 cells (mock-infected for CC50, HIV-1 infected for EC50)
In short: as §2

Compound | selectivity ratio
Cc1cc(C)c(Oc2nc(NC3CCN(Cc4ccc(F)cc4F)CC3)nc3ccsc23)c(C)c1 | 80

System: not listed separately
Experiment: Selectivity index, ratio of CC50 for human mock-infected MT4 cells to EC50 for HIV1 3B harboring reverse transcriptase Y188L mutant infected in human MT4 cells
Assay type: toxicity, cell-based
Details: MT4 cells (mock-infected for CC50, HIV-1 infected for EC50)
In short: as §2

Compound | selectivity ratio
Cc1cc(C)c(Oc2nc(NC3CCN(Cc4ccc(F)cc4F)CC3)nc3ccsc23)c(C)c1 | 18

System: Human immunodeficiency virus 1
Experiment: Antiviral activity against HIV1 3B harboring reverse transcriptase K103N mutant infected in human MT4 cells assessed as protection against virus induced cytotoxicity after 5 days by MTT assay
Assay type: functional, cell-based
Details: Human immunodeficiency virus 1, 3B, MT4, 120 h
In short: as §1

Compound | EC50 [nM]
Cc1cc(C)c(Oc2nc(NC3CCN(Cc4ccc(F)cc4F)CC3)nc3ccsc23)c(C)c1 | 163

System: not listed separately
Experiment: Selectivity index, ratio of CC50 for human mock-infected MT4 cells to EC50 for wild type HIV1 3B harboring reverse transcriptase infected in human MT4 cells
Assay type: toxicity, cell-based
Details: MT4 cells (mock-infected for CC50, HIV-1 infected for EC50)
In short: as §2

Compound | selectivity ratio
Cc1cc(C)c(Oc2nc(NC3CCN(Cc4ccc(F)cc4F)CC3)nc3ccsc23)c(C)c1 | 380

System: Human immunodeficiency virus 1
Experiment: Antiviral activity against HIV1 3B harboring reverse transcriptase E138K mutant infected in human MT4 cells assessed as protection against virus induced cytotoxicity after 5 days by MTT assay
Assay type: functional, cell-based
Details: Human immunodeficiency virus 1, 3B, MT4, 120 h
In short: as §1

Compound | EC50 [nM]
Cc1cc(C)c(Oc2nc(NC3CCN(Cc4ccc(F)cc4F)CC3)nc3ccsc23)c(C)c1 | 174
